Measured values as given in ChEMBL document CHEMBL1125307, “Novel 1,2,4-oxadiazoles and 1,2,4-thiadiazoles as dual 5-lipoxygenase and cyclooxygenase inhibitors” (J Med Chem, 1992).
The source made the active and inactive calls. No cut-off for these calls is given here.

Tests used:
Rattus norvegicus [1] = assay: Compound was evaluated for the antiinflammatory activity by taking the percentage inhibition of edema in the carrageenan foot-pad edema test at the dose of 30 mg/kg; format: functional
Procedure, shortened: (§1)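 Male Wistar rats dosed orally (0.5% HPMC/0.2% Tween 80 or Labrafils, 10 mL/kg) 1 h before subplantar injection of 0.10 mL 1% carrageenan into right hind paw under light anesthesia. Paw volume by mercury plethysmography at challenge and 5 h later; percent inhibition ± SEM versus vehicle group. Doses 10.0 and 30.0 mg/kg po, 7-14 rats per dose.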

Rattus norvegicus [2] = organism: Rattus norvegicus; assay: Ratio of IC50 against 5-LO and COX
Procedure, shortened: (§2)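 In ionophore-stimulated RBL-1 cells (2×10^6/mL, PBS with 1.0 mM Ca, 10 min compound preincubation at room temperature, 5 μM A23187 for 7 min at 37 °C), supernatant LTB₄ (5-LO) and PGF₂α (CO) were each quantified by RIA over 0.10–10.0 μM. IC50s came from linear regression, and the ratio is the 5-LO IC50 over the CO IC50.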

Rattus norvegicus [3] = assay: Evaluated for the percent rats with ulcers at the dose of 200 mg/kg (number of animals used per group in the experiment are 10 ); format: functional
Procedure, shortened: (§3)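 Male outbred Wistar rats (100-250 g) fasted 24 h, given compound orally in 0.5% HPMC (2 mL/kg), then denied food and water 6 more h. Killed with CO2; stomachs opened along greater curvature and scored for ulcers. Percent of rats with ulcers per dose; up to 200 mg/kg po, 10 rats per dose.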

[4] = biological target: T1, Polyunsaturated fatty acid 5-lipoxygenase (Rattus norvegicus, UniProt P12527); assay: Inhibitory activity against 5-Lipoxygenase
T1 sequence (P12527 whole entry): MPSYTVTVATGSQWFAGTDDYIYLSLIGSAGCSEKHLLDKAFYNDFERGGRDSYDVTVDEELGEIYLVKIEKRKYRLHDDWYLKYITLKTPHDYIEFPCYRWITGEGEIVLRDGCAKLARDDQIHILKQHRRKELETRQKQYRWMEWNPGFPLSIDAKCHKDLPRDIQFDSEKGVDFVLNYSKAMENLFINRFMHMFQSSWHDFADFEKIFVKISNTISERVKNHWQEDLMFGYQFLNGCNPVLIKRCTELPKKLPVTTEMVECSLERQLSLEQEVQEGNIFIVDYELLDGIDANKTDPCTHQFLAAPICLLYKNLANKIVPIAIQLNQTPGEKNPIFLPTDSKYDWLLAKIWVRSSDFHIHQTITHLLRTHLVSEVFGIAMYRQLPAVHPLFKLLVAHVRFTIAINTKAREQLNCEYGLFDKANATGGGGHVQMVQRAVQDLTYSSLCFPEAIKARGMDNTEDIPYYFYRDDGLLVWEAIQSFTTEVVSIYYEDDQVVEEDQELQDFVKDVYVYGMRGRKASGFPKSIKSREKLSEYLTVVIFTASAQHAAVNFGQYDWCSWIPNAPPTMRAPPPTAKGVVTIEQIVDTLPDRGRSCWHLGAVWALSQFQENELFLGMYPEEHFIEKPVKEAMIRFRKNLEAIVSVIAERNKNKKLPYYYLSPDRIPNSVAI
Procedure, shortened: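 Rat basophilic leukemia RBL-1 cells were grown in suspension in MEM with 12% FBS, washed, and resuspended at 2×10^6 cells/mL in PBS pH 7.4 with 1.0 mM calcium. Compound in DMSO was preincubated 10 min at room temperature, then 5 μM A23187 was added for 7 min at 37 °C. LTB₄ in the supernatant was measured by RIA at 0.10–10.0 μM. IC50 was determined by linear regression.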

Rattus norvegicus [5] = assay: Compound was evaluated for the antiinflammatory activity by taking the percentage inhibition of edema in the carrageenan foot-pad edema test at the dose of 10 mg/kg; format: functional; procedure, shortened: as §1
Cyclooxygenase = biological target: T2, Cyclooxygenase (Rattus norvegicus, UniProt P35355+Q63921); assay: Evaluated in vitro for its inhibitory activity against Prostaglandin G/H synthase; format: protein assay
T2 sequence (P35355 whole entry): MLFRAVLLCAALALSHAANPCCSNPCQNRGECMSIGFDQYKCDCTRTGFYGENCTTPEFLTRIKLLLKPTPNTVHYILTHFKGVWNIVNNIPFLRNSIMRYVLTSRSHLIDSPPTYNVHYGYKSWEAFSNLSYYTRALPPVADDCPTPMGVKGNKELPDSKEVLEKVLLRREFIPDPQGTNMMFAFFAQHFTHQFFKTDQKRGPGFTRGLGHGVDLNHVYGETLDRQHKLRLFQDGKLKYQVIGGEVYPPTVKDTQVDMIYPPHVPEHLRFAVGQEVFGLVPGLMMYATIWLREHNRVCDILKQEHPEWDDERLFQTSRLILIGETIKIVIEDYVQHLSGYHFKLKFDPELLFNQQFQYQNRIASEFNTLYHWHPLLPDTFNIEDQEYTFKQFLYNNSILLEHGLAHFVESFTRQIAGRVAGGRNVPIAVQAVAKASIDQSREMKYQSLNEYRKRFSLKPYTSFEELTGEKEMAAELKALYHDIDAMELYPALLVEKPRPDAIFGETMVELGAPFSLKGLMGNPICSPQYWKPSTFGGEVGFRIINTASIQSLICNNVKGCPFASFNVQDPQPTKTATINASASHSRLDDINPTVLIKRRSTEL
T2 sequence (Q63921 whole entry): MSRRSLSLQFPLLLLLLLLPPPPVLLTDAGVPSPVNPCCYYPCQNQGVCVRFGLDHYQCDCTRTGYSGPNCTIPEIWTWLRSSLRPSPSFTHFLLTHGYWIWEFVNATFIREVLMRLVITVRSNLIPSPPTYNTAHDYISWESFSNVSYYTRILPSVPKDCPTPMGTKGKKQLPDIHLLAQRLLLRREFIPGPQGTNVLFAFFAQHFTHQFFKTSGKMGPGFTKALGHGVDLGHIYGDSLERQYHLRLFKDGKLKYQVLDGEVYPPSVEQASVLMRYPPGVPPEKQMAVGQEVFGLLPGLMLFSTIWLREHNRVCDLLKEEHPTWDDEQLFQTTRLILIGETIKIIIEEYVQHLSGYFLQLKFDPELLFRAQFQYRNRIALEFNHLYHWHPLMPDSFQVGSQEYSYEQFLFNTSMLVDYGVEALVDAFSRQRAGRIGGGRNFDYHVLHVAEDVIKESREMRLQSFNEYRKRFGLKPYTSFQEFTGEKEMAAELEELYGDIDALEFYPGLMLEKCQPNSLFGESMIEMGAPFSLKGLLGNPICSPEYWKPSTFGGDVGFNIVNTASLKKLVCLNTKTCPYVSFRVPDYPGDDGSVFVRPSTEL

Rattus norvegicus [6] = assay: Compound was evaluated for th antiinflammatory activity administering through oral route by taking the inhibitory dose of induced edema in the mycobacterium foot-pad edema test; format: functional
Rattus norvegicus [7] = assay: Evaluated for the antiinflammatory activity by measuring the percentage inhibition of edema in the carrageenan foot-pad edema test at the dose of 30 mg/kg; format: functional; procedure, shortened: as §1
Rattus norvegicus [8] = assay: Evaluated for the antiinflammatory activity by measuring the percentage inhibition of edema in the carrageenan foot-pad edema test at the dose of 10 mg/kg; format: functional; procedure, shortened: as §1
Rattus norvegicus [9] = assay: Compound was evaluated for the percent rats with ulcers at the dose of 36 mg/kg (number of animals used per group in the experiment are 10 ); format: functional; procedure, shortened: as §3
Rattus norvegicus [10] = assay: Evaluated for the antiinflammatory activity by measuring the dose (po) which inhibited Mycobacterium induced foot-pad edema in rats; format: functional
Rattus norvegicus [11] = assay: Compound was evaluated for the percent rats with ulcers at the dose of 30 mg/kg (number of animals used per group in the experiment are 10 ); format: functional; procedure, shortened: as §3
[12] = biological target: T1, Polyunsaturated fatty acid 5-lipoxygenase; assay: Evaluated in vitro for its inhibitory activity against 5-lipoxygenase
Rattus norvegicus [13] = organism: Rattus norvegicus; assay: Ratio of IC50 against 5-LO to that of CO enzyme.; procedure, shortened: as §2
Rattus norvegicus [14] = assay: Compound was evaluated for the antiinflammatory activity by taking the percentage inhibition of edema in the carrageenan foot-pad edema test at the dose of 30 mg/kg; N=Inactive, <25% inhibition; format: functional, organism-based; design: dose 30 mg/kg; procedure, shortened: as §1

| SMILES | inhibition in vivo at 30 mg/kg (Rattus norvegicus [1]) [%] | Ratio (Rattus norvegicus [2]) | Activity (Rattus norvegicus [3]) [%] | IC50 [4] [nM] | inhibition in vivo at 10 mg/kg (Rattus norvegicus [5]) [%] | IC50 (Cyclooxygenase) [nM] | ID40 (Rattus norvegicus [6]) [mg/kg] | inhibition in vivo at 30 mg/kg (Rattus norvegicus [7]) [%] | inhibition in vivo at 10 mg/kg (Rattus norvegicus [8]) [%] | Activity (Rattus norvegicus [9]) [%] | ID40 (Rattus norvegicus [10]) [mg/kg] | Activity (Rattus norvegicus [11]) [%] | IC50 [12] [nM] | Ratio (Rattus norvegicus [13]) | inhibition (Rattus norvegicus [14]) |
| --- | --- | --- | --- | --- | --- | --- | --- | --- | --- | --- | --- | --- | --- | --- | --- |
| CC(C)(C)c1cc(-c2nnc(S)s2)cc(C(C)(C)C)c1O.C[N+](C)(C)CC[O-] | 47.9 | 3.5 | 0 | 2800 | 49.9 | 800 | 7.7 |  |  |  |  |  |  |  |  |
| Cc1ccc(Cl)c(Nc2ccccc2C(=O)[O-])c1Cl.O.[Na+] [MECLOFENAMATE SODIUM] |  |  |  |  |  |  |  | 40.8 | 34.4 | 50 | 0.4 |  |  |  |  |
| CC(C)(C)c1cc(C2CCOC2=O)cc(C(C)(C)C)c1O (configuration not stated) |  |  |  |  |  | 150 |  | 28.4 | 16.6 |  | 3.7 | 30 | 2500 | 17 |  |
| CC(C)(C)c1cc(-c2nc(CCl)no2)cc(C(C)(C)C)c1O |  | 7.8 |  | 780 |  | 100 |  |  |  |  |  |  |  |  | inactive |
